Test results as given in ChEMBL document CHEMBL1122160, “Structure--activity relationships of nogalamycin analogues” (1982).

Assays:
Mus musculus [1] = assay: Tested for antitumor activity in vivo and the weight change in grams for the tumor in mouse was determined; assay type: functional
Outline: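 Mice received 10^6 P-388 leukemia cells intraperitoneally on day 0, following the standard NCI protocol. Drug was injected daily on days 1-9, or only on days 1, 5 and 9 for certain analogues.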

L1210 [2] = assay: Micromolar concentration required to inhibit the growth of L1210 cells by 90% was determined; assay type: functional, Mus musculus
Mus musculus [3] = assay: […] percent increase in life span of mice injected intraperitoneally with P-388 leukemia after administration (5 mg/kg)/day; assay type: functional
Outline: (§1)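 P-388 leukemia cells (10^6) implanted intraperitoneally in mice on day 0, following a standard National Cancer Institute protocol. Drug was given daily on days 1-9, or on days 1, 5 and 9 for some analogues. Dose level is as in each line.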

L1210 [4] = assay: Micromolar concentration required to inhibit the growth of L1210 cells by 50% was determined; assay type: functional; conditions: Mus musculus, read-out: ID50 (the source's name)
Mus musculus [5] = assay: […] percent increase in life span of mice injected intraperitoneally with P-388 leukemia after administration (50 mg/kg)/day; assay type: functional; outline: as §1
Mus musculus [6] = assay: […] percent increase in life span of mice injected intraperitoneally with P-388 leukemia after administration (6.25 mg/kg)/day; assay type: functional; outline: as §1
Mus musculus [7] = assay: In vivo percent increase in life span of mice injected intraperitoneally with P-388 leukemia after administration (25 mg/kg)/day
Mus musculus [8] = assay: […] percent increase in life span of mice injected intraperitoneally with P-388 leukemia after administration (8 mg/kg)/day; assay type: functional; outline: as §1
Mus musculus [9] = assay: […] percent increase in life span of mice injected intraperitoneally with P-388 leukemia after administration (20 mg/kg)/day; assay type: functional; outline: as §1
Mus musculus [10] = assay: […] percent increase in life span of mice injected intraperitoneally with P-388 leukemia after administration (1.25 mg/kg)/day; assay type: functional; outline: as §1
Mus musculus [11] = assay: […] percent increase in life span of mice injected intraperitoneally with P-388 leukemia after administration (33 mg/kg)/day; assay type: functional; outline: as §1
Mus musculus [12] = assay: […] percent increase in life span of mice injected intraperitoneally with P-388 leukemia after administration (12.5 mg/kg)/day; assay type: functional; outline: as §1
Mus musculus [13] = assay: […] percent increase in life span of mice injected intraperitoneally with P-388 leukemia after administration (16 mg/kg)/day; assay type: functional; outline: as §1
Mus musculus [14] = assay: […] percent increase in life span of mice injected intraperitoneally with P-388 leukemia after administration (10 mg/kg)/day; assay type: functional; outline: as §1
Mus musculus [15] = assay: […] percent increase in life span of mice injected intraperitoneally with P-388 leukemia after administration (100 mg/kg)/day; assay type: functional; outline: as §1
Mus musculus [16] = assay: […] percent increase in life span of mice injected intraperitoneally with P-388 leukemia after administration (1 mg/kg)/day; assay type: functional; outline: as §1
Mus musculus [17] = assay: […] percent increase in life span of mice injected intraperitoneally with P-388 leukemia after administration (400 mg/kg)/day; assay type: functional; outline: as §1
Mus musculus [18] = assay: […] percent increase in life span of mice injected intraperitoneally with P-388 leukemia after administration (40 mg/kg)/day; assay type: functional; outline: as §1

| Structure (SMILES) | Weight change (Mus musculus [1]) [g] | ID90 (L1210 [2]) [nM] | IC50 (L1210 [4]) [nM] | other results |
| --- | --- | --- | --- | --- |
| COC1C(C)OC(OC2CC(C)(O)Cc3cc4c(c(O)c32)C(=O)c2c(O)cc3c(c2C4=O)OC2OC3(C)C(O)C(N(C)C)C2O)C(OC)C1(C)OC (stereo not given) | -0.2 | 270 | 180 | ILS (Mus musculus [3]): 93% |
| COC(=O)C1c2cc3c(c(O)c2CCC1(C)O)C(=O)c1c(O)cc2c(c1C3=O)OC1OC2(C)C(O)C(N(C)C)C1O (stereo not given) | -0.7 | 1510 | 580 | ILS (Mus musculus [5]): 27% |
| COC(=O)C1c2cc3c(c(O)c2C(OC2OC(C)C(OC)C(C)(OC)C2OC)CC1(C)O)C(=O)c1c(O)cc2c(c1C3=O)OC1OC2(C)C(OC(C)=O)C(N(C)C)C1OC(C)=O (stereo not given) | -0.3 | 185 | 69 | ILS (Mus musculus [6]): 3% |
| CNC1C(O)C2Oc3c(cc(O)c4c3C(=O)c3cc5c(c(O)c3C4=O)C(OC3OC(C)C(OC)C(C)(OC)C3OC)CC(C)(O)C5C(=O)OC)C(C)(O2)C1O (stereo not given) | -0.5 | 900 | 360 | ILS (Mus musculus [7]): 59% |
| CSC1CC(C)(O)Cc2cc3c(c(O)c21)C(=O)c1c(O)cc2c(c1C3=O)OC1OC2(C)C(O)C(N(C)C)C1O (stereo not given) | -3.1 | 340 | 130 | ILS (Mus musculus [8]): 37% |
| CN(C)C1C(O)C2Oc3c(cc(O)c4c3C(=O)c3cc5c(c(O)c3C4=O)C(N=[N+]=[N-])CC(C)(O)C5)C(C)(O2)C1O (stereo not given) | -0.3 | 1760 | 830 | ILS (Mus musculus [3]): 33% |
| COc1c2c(cc3c1C(OC)CC(C)(O)C3)C(=O)c1c3c(cc(O)c1C2=O)C1(C)OC(O3)C(O)C(N(C)C)C1O (stereo not given) | 0.6 | 9700 | 4500 | ILS (Mus musculus [9]): 25% |
| COC(=O)C1c2cc3c(c(O)c2C(OC2OC(C)C(OC)C(C)(OC)C2OC)CC1(C)O)C(=O)c1c(O)cc2c(c1C3=O)OC1OC2(C)C(O)C(N(C)C=O)C1O (stereo not given) | -0.1 | >1000 | > 1000 | ILS (Mus musculus [7]): 12% |
| COC1C(C)OC(OC2CC(C)(O)Cc3cc4c(c(OC(C)=O)c32)C(=O)c2c(O)cc3c(c2C4=O)OC2OC3(C)C(OC(C)=O)C(N(C)C)C2OC(C)=O)C(OC)C1(C)OC (stereo not given) | -0.1 | 41 | 17 | ILS (Mus musculus [9]): 37% |
| CNC1C(O)C2Oc3c(cc(O)c4c3C(=O)c3cc5c(c(O)c3C4=O)C(OC)CC(C)(O)C5)C(C)(O2)C1O (stereo not given) | -1.3 | 110 | 380 | ILS (Mus musculus [10]): 73% |
| C=CCOC1CC(C)(O)Cc2cc3c(c(O)c21)C(=O)c1c(O)cc2c(c1C3=O)OC1OC2(C)C(O)C(N(C)C)C1O (stereo not given) | 0.3 | 530 | 180 | ILS (Mus musculus [3]): 25% |
| CNC1C(O)C2Oc3c(cc(O)c4c3C(=O)c3cc5c(c(O)c3C4=O)C(OC3OC(C)C(OC)C(C)(OC)C3OC)CC(C)(O)C5)C(C)(O2)C1O (stereo not given) | -0.6 | >1000 | 880 | ILS (Mus musculus [11]): 24% |
| COC1CC(C)(O)Cc2cc3c(c(O)c21)C(=O)c1c(O)cc2c(c1C3=O)OC1OC2(C)C(O)C(N(C)C)C1O (stereo not given) | -0.4 | 130 | 61 | ILS (Mus musculus [12]): 197% |
| CN(C)C1C(O)C2Oc3c(cc(O)c4c3C(=O)c3cc5c(c(O)c3C4=O)C(OCCBr)CC(C)(O)C5)C(C)(O2)C1O (stereo not given) | -1.3 | 71 | 24 | ILS (Mus musculus [13]): 60% |
| C#CCOC1CC(C)(O)Cc2cc3c(c(O)c21)C(=O)c1c(O)cc2c(c1C3=O)OC1OC2(C)C(O)C(N(C)C)C1O (stereo not given) | -0.7 | 320 | 150 | ILS (Mus musculus [14]): 41% |
| CN(C)C1C(O)C2Oc3c(cc(O)c4c3C(=O)c3cc5c(c(O)c3C4=O)CCC(C)(O)C5)C(C)(O2)C1O (stereo not given) | -1.2 | 1760 | 940 | ILS (Mus musculus [15]): 21% |
| COC(=O)[C@@H]1c2cc3c(c(O)c2[C@@H](O[C@@H]2O[C@@H](C)[C@H](OC)[C@@](C)(OC)[C@H]2OC)C[C@]1(C)O)C(=O)c1c(O)cc2c(c1C3=O)O[C@H]1O[C@@]2(C)[C@@H](O)[C@@H](N(C)C)[C@@H]1O | -0.5 | 180 | 78 | ILS (Mus musculus [16]): 49% |
| CN(C)C1C(O)C2Oc3c(cc(O)c4c3C(=O)c3cc5c(c(O)c3C4=O)CCC(C)(O)C5C(=O)O)C(C)(O2)C1O (stereo not given) | 0.2 | 14500 | 5600 | ILS (Mus musculus [17]): -4% |
| COCCNC1CC(C)(O)Cc2cc3c(c(O)c21)C(=O)c1c(O)cc2c(c1C3=O)OC1OC2(C)C(O)C(N(C)C)C1O (stereo not given) | 0.2 | 2910 | 1040 | ILS (Mus musculus [18]): 40% |
| COC1C(C)OC(OC2CC(C)(O)Cc3cc4c(c(O)c32)C(=O)c2c(O)cc3c(c2C4=O)OC2OC3(C)C(OC(C)=O)C(N(C)C)C2OC(C)=O)C(OC)C1(C)OC (stereo not given) | -0.6 | 210 | 76 | ILS (Mus musculus [5]): 41% |
| COC1CC(C)(O)Cc2cc3c(c(O)c21)C(=O)c1c(O)cc2c(c1C3=O)OC1OC2(C)C(O)C(N(C)C=O)C1O (stereo not given) |  | >5000 | 4300 |  |
| CN(C)C1C(O)C2Oc3c(cc(O)c4c3C(=O)c3cc5c(c(O)c3C4=O)C(N)CC(C)(O)C5)C(C)(O2)C1O (stereo not given) | 0.2 | 2000 | 970 | ILS (Mus musculus [18]): 47% |
| COC1C(C)OC(OC2CC(C)(O)Cc3cc4c(c(O)c32)C(=O)c2c(O)cc3c(c2C4=O)OC2OC3(C)C(O)C(N(C)C=O)C2O)C(OC)C1(C)OC (stereo not given) | 0.1 | >1000 | > 1000 | ILS (Mus musculus [5]): 0% |
